Screening results (PubChem BioAssay)
Myeloid diff MLP – myeloid differentiation induction; ER-HoxA9 myeloid progenitors, lysozyme-GFP differentiation, flow cytometry; calls only at 10 µM; actives 1% (n = 360,000);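 active means normalized GFP-positive differentiation at or above the plate's own cutoff, the solvent-only control mean plus 3 SD; inconclusive means no clear call, values can overlap the other calls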;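 further: cells exposed to compound for four days before flow analysis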
CSN deneddyl inh – inhibitors of human CSN-mediated cullin deneddylation. Q92905. Purified CSN, SCF-Nedd8-OG deneddylation, fluorescence polarization. inhibition, % at 12.5 µM. actives 0.38% (n = 360,000);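 active means pattern-corrected inhibition above about 35%, with an unprinted fluorescence ratio check between 0.5 and 1.5, limit read from the data, passing the limit was not always enough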;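 further: 0% = enzyme with substrate and 100% = substrate without enzyme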
Target sequence (Q92905 whole entry, looked up, one chain of several): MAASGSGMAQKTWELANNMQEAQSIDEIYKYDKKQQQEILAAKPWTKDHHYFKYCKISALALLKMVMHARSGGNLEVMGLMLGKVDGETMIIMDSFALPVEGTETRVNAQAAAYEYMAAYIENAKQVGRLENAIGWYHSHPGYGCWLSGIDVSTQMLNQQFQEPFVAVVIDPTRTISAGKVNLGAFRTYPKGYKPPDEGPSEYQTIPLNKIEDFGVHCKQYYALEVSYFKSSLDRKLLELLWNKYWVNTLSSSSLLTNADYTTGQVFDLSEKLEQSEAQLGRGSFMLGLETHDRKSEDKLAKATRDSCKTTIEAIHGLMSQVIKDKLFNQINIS
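Material: human Csn5 produced in HEK293T cells; Input: enzyme 0.24 nM; Reagent: SCFSkp2-Nedd8OG substrate at 10 nM final; Dosing: 12.5 µM compound; Incubation: 90 min reaction at room temperature; Detection: fluorescence polarization of the substrate; Evaluation: % inhibition of substrate cleavage by Csn5; Control set: substrate-only high control, full reaction low control.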
Exocytosis inh – blocks lytic granule exocytosis | TALL-104 LAMP-1 surface exposure, flow cytometry; cells stimulated with thapsigargin and PMA | inhibition, % at 10 µM | actives 0.66% (n = 360,000) | AID 651702;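 active means inhibition above about 55%, limit read from the data; inconclusive means no clear call, values can overlap the other calls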
HNF4A DNA FP – change in binding of human HNF4 alpha to DNA; P41235; HNF4a-FITC DNA binding, fluorescence polarization, 1 h; activity change, % at 10 µM; actives 0.3% (n = 360,000); AID 1224865; in the data active means activity change above about 30%, passing the limit was not always enough
Myeloid diff – myeloid differentiation induction. shares compounds with Myeloid diff MLP. ER-HoxA9 myeloid progenitors, GFP/Mac1 double-positive flow. calls only. actives 2% (n = 2,300). AID 651706;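 active means share of green or green-and-red cells above 9 and 9% in run 1 or 4 and 3% in run 2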
GFP autofluor – compound fluorescence in myeloid differentiation counter-screen; shares compounds with Myeloid diff MLP; ER-HoxA9 myeloid progenitors, no estrogen, GFP autofluorescence flow cytometry; vehicle wells 0%, positive control 100%; fluorescence response, % (no concentration beside the values); actives 7.4% (n = 2,300);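 active means over 5% cells positive for green fluorescent reporter, or over 2% positive for both it and APC stain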;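 further: range taken on the double positive population between DMSO and positive control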
The depositor's hits bear a star. This is a sample that favours compounds with a hit; in the whole collection about 2.2% have one here.

For CCCc1nc(SCC(=O)Nc2ccccc2)c2c(=O)n(C)c(=O)n(C)c2n1 the results were Myeloid diff MLP inactive, CSN deneddyl inh 1, Exocytosis inh 8 and HNF4A DNA FP 3.
For Oc1ccccc1N=Cc1c(O)ccc2oc3c(c12)CCCC3 the results were Myeloid diff MLP inactive, CSN deneddyl inh 3, Exocytosis inh 34, HNF4A DNA FP -26, Myeloid diff inactive and GFP autofluor 3.
For CC(C(=O)N1CCc2ccccc21)N1CCN(S(=O)(=O)c2ccc(C(F)(F)F)cc2)CC1 (centres undefined) the results were Myeloid diff MLP inactive, CSN deneddyl inh -1, Exocytosis inh -2 and HNF4A DNA FP 5.
`O=C(CCc1ccccc1)Nc1cccc([N+](=O)[O-])c1` gave Myeloid diff MLP inactive, CSN deneddyl inh -12, Exocytosis inh -3 and HNF4A DNA FP -1.
For CC(CCc1ccccc1)NC(=O)c1nnc(Cc2ccc(Cl)cc2)o1 (centres undefined) the results were Myeloid diff MLP inactive, CSN deneddyl inh -5, Exocytosis inh -7, HNF4A DNA FP 2, Myeloid diff inactive and GFP autofluor 0.
For N#CC1(NC(=O)COC(=O)c2nc(Cl)c(Cl)c(N)c2Cl)CCCCC1 the results were Myeloid diff MLP inactive, CSN deneddyl inh 8, Exocytosis inh 2 and HNF4A DNA FP 4.
`CC1CCC(NC(=O)CC(C)(C)Cc2nc3ccccc3c(=O)[nH]2)CC1` (centres undefined) gave Myeloid diff MLP inactive, CSN deneddyl inh -7, Exocytosis inh 5, HNF4A DNA FP -1, Myeloid diff inactive and GFP autofluor 1.
O=C1c2ccccc2NC(c2ccc(Cl)cc2Cl)N1O (centres undefined) was read as Myeloid diff MLP inactive, CSN deneddyl inh -4, Exocytosis inh 0 and HNF4A DNA FP 1.
CN(C(=S)NC(=O)c1ccc(Cl)cc1)C1CCCCC1 was read as CSN deneddyl inh -2, Exocytosis inh 0 and HNF4A DNA FP 0.
For COc1ccc(C2C(C(=O)Nc3cccnc3)=C(C)Nc3nc(-c4cccs4)nn32)cc1 (centres undefined) the results were Myeloid diff MLP inactive, CSN deneddyl inh -1, Exocytosis inh 1, HNF4A DNA FP -8, Myeloid diff inactive and GFP autofluor 1.
`O=[N+]([O-])c1ccc(N/N=C\c2ccccc2OCc2ccccc2)cc1` gave Myeloid diff MLP active, CSN deneddyl inh 16, Exocytosis inh -7, HNF4A DNA FP 27, Myeloid diff inactive and GFP autofluor 0.
`O=C(CN1c2ccccc2S(=O)(=O)c2ccccc21)NCc1ccc(F)cc1` gave Myeloid diff MLP inactive, CSN deneddyl inh 0, Exocytosis inh 0 and HNF4A DNA FP -2.
Screening COC[C@@H]1CCCN1c1ccc2c(c1)O[C@H](COCc1ccccc1)CN([C@@H](C)c1ccccc1)S2(=O)=O returned Myeloid diff MLP inactive, CSN deneddyl inh 3, Exocytosis inh -5 and HNF4A DNA FP -1.
`Cc1cc2occ(CC(=O)N(CC(C)C)c3c(N)n(Cc4ccccc4)c(=O)[nH]c3=O)c2cc1C` gave Myeloid diff MLP inactive, CSN deneddyl inh -5, Exocytosis inh 2 and HNF4A DNA FP 5.
Screening Cc1n[nH]c(C)c1N1C(=O)c2cccc3c(Br)ccc(c23)C1=O returned Myeloid diff MLP inactive, CSN deneddyl inh 4, Exocytosis inh -4, HNF4A DNA FP -2, Myeloid diff inactive and GFP autofluor 0.
`COc1ccc(/C=C/C(=O)NCCCN2CCCC2)cc1` gave Myeloid diff MLP inactive, CSN deneddyl inh 5, Exocytosis inh -5 and HNF4A DNA FP -1.
Screening Cc1ccc(NC(=O)CSc2nc3ccccc3c(=O)n2CCCC(=O)NCCCN2CCOCC2)cc1C returned Myeloid diff MLP inactive, CSN deneddyl inh 2, Exocytosis inh 42 and HNF4A DNA FP -2.
`COC(=O)Cc1c(C)c2ccc(OC(=O)c3ccccc3)cc2oc1=O` gave Myeloid diff MLP inactive, CSN deneddyl inh 1, Exocytosis inh -1, HNF4A DNA FP -3, Myeloid diff inactive and GFP autofluor 0.
CCn1c(=O)n(CC(=O)N(C)Cc2ccccc2)c(=O)c2ccccc21 was read as Myeloid diff MLP active, CSN deneddyl inh 3, Exocytosis inh -1, HNF4A DNA FP 1, Myeloid diff inactive and GFP autofluor 0.
COc1cc(C2/C(=C(\O)c3ccc4c(c3)CC(C)O4)C(=O)C(=O)N2CCN2CCOCC2)cc(OC)c1OC (centres undefined) was read as Myeloid diff MLP inactive, CSN deneddyl inh 0, Exocytosis inh 7 and HNF4A DNA FP -3.
For COc1cccc(CNC(=O)CCC2CCCN(C(=O)c3ccc(C)nc3)C2)c1 (centres undefined) the results were Myeloid diff MLP active, CSN deneddyl inh 1, Exocytosis inh -4, HNF4A DNA FP 3, Myeloid diff inactive and GFP autofluor 0.
Cc1cc(N2CCN(C)CC2)nc2ccc(NC(=S)NCCN3CCc4ccccc4C3)cc12 was read as Myeloid diff MLP inactive, CSN deneddyl inh 10, Exocytosis inh 10 and HNF4A DNA FP 11.
`O=C(/C=C/c1cccc(C(F)(F)F)c1)Nc1cccc(C(F)(F)F)c1` gave Myeloid diff MLP inactive, CSN deneddyl inh -1, Exocytosis inh 9, HNF4A DNA FP 4, Myeloid diff inactive and GFP autofluor 0.
For COc1ccc(CNC(=O)COC(=O)c2c(NC(C)=O)sc(C)c2C)cc1 the results were Myeloid diff MLP inactive, CSN deneddyl inh 7, Exocytosis inh 0 and HNF4A DNA FP 0.
For Cc1cccc(-n2c(C)cc(C=C3C(=O)c4ccccc4C3=O)c2C)c1 the results were Myeloid diff MLP inactive, CSN deneddyl inh -1, Exocytosis inh 23, HNF4A DNA FP -69, Myeloid diff inactive and GFP autofluor 0.
`Cc1ccc(NC(=O)N2C3CCCC2CC(NC(=O)C2CC2)C3)cc1` (centres undefined) gave Myeloid diff MLP inactive, CSN deneddyl inh 1, Exocytosis inh -4 and HNF4A DNA FP -2.
`CCOP(=O)(OCC)C(NC(=O)Nc1cccc(Cl)c1)C(N)=O` (centres undefined) gave Myeloid diff MLP inactive, CSN deneddyl inh 5, Exocytosis inh -2 and HNF4A DNA FP 0.
`Cc1nc2ccccn2c1C(=O)/C=C/c1ccc(F)cc1` gave Myeloid diff MLP inactive, CSN deneddyl inh -1, Exocytosis inh 0, HNF4A DNA FP 0, Myeloid diff inactive and GFP autofluor 0.
`Cc1cc2nc(-c3cccc(Cl)c3)c(Cc3cccc(Cl)c3)n2c(C)c1Br` gave Myeloid diff MLP inactive, CSN deneddyl inh 7, Exocytosis inh 6 and HNF4A DNA FP 6.
Screening Cc1ccc(C(=O)NNC(=O)CSc2nnc(-c3ccncc3)n2-c2ccc(C)cc2)cc1 returned Myeloid diff MLP inactive, CSN deneddyl inh -1, Exocytosis inh 1, HNF4A DNA FP -2, Myeloid diff inactive and GFP autofluor 0.
`COc1ccc(Cc2nnc(NC(=O)CSc3ccccc3)s2)cc1OC` gave Myeloid diff MLP inactive, CSN deneddyl inh -11, Exocytosis inh 0 and HNF4A DNA FP -1.
